Data: ChEMBL document CHEMBL5653631, “A Potent and Selective ULK1 Inhibitor Suppresses Autophagy and Sensitizes Cancer Cells to Nutrient Stress” (iScience, 2018)
Blank lines part the entries; values can stand above or below the compound they belong to.

Legend:
[1] = molecular target: Calcium/calmodulin-dependent protein kinase type II subunit delta (Homo sapiens) (UniProt Q13557); assay: Inhibition of human recombinant CaMK2d at 500 nM related to control ULK1
[2] = molecular target: T1, Mitogen-activated protein kinase 12 (Homo sapiens) (UniProt P53778); assay: Inhibition of human recombinant p38gamma at 500 nM related to control ULK1
T1 sequence (whole entry): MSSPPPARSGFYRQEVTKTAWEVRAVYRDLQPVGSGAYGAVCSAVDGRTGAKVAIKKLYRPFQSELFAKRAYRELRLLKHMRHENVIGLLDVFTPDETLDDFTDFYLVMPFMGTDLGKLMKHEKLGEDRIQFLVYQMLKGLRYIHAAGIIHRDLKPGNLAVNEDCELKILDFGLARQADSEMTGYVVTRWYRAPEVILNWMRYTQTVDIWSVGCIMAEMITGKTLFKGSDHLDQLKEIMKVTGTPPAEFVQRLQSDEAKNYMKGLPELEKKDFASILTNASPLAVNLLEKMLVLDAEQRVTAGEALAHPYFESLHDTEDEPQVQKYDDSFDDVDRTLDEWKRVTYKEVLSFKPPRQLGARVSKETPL

[3] = molecular target: Fibroblast growth factor receptor 1 (Homo sapiens) (UniProt P11362); assay: Inhibition of human recombinant FGFR1 at 500 nM related to control ULK1
Chain of Fibroblast growth factor receptor 1 (Homo sapiens) (P11362 22-822 limits assumed): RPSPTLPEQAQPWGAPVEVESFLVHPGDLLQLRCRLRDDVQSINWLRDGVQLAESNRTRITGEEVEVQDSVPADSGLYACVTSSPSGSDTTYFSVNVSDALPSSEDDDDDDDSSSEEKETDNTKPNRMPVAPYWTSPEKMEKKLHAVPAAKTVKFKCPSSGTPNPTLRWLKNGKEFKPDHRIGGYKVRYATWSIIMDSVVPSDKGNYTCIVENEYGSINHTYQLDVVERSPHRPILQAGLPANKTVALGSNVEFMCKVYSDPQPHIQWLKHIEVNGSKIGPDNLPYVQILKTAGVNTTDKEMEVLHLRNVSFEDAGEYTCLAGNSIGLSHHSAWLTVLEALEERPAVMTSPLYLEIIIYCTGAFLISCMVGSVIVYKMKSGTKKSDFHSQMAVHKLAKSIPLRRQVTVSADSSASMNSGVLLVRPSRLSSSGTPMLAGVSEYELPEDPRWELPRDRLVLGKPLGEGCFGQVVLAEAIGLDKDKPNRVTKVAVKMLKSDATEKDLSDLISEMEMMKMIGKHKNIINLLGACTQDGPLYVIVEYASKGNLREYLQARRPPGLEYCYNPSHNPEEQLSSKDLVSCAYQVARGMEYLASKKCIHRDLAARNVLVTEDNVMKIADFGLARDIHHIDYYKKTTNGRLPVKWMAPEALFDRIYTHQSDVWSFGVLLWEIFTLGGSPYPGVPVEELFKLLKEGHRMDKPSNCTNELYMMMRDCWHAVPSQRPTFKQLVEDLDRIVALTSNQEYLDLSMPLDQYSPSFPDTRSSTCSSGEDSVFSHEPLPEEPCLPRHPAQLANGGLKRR

[4] = molecular target: Serine/threonine-protein kinase Nek4 (Homo sapiens) (UniProt P51957); assay: Inhibition of human recombinant NEK4 at 15 nM in presence of ATP by radiometric assay relative to control
Chain of Serine/threonine-protein kinase Nek4 (Homo sapiens) (P51957 whole entry, looked up): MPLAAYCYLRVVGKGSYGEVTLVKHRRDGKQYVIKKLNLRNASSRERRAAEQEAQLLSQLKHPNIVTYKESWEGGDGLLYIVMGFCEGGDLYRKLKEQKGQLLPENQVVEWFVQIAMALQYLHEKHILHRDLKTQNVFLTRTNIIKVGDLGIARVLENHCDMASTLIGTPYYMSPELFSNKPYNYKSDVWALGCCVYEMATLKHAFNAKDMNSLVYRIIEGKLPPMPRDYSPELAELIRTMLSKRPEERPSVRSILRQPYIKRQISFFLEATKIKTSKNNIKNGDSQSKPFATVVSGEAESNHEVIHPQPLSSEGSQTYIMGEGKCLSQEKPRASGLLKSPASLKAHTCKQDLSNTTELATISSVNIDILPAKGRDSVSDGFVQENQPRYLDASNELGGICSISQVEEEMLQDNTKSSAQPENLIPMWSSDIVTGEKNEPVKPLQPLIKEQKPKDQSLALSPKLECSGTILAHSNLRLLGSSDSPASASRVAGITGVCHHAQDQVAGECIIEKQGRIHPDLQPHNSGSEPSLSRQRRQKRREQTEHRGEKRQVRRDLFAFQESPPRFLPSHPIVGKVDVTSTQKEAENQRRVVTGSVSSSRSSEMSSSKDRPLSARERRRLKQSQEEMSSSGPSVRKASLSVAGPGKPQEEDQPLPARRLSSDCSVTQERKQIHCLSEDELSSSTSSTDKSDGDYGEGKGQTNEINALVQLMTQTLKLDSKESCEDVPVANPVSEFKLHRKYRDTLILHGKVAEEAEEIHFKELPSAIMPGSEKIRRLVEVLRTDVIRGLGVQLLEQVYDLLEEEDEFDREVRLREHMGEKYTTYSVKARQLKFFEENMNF

[5] = molecular target: Tyrosine-protein kinase JAK1 (Homo sapiens) (UniProt P23458); assay: Inhibition of human recombinant JAK1 at 15 nM related to control ULK1
Chain of Tyrosine-protein kinase JAK1 (Homo sapiens) (P23458 whole entry): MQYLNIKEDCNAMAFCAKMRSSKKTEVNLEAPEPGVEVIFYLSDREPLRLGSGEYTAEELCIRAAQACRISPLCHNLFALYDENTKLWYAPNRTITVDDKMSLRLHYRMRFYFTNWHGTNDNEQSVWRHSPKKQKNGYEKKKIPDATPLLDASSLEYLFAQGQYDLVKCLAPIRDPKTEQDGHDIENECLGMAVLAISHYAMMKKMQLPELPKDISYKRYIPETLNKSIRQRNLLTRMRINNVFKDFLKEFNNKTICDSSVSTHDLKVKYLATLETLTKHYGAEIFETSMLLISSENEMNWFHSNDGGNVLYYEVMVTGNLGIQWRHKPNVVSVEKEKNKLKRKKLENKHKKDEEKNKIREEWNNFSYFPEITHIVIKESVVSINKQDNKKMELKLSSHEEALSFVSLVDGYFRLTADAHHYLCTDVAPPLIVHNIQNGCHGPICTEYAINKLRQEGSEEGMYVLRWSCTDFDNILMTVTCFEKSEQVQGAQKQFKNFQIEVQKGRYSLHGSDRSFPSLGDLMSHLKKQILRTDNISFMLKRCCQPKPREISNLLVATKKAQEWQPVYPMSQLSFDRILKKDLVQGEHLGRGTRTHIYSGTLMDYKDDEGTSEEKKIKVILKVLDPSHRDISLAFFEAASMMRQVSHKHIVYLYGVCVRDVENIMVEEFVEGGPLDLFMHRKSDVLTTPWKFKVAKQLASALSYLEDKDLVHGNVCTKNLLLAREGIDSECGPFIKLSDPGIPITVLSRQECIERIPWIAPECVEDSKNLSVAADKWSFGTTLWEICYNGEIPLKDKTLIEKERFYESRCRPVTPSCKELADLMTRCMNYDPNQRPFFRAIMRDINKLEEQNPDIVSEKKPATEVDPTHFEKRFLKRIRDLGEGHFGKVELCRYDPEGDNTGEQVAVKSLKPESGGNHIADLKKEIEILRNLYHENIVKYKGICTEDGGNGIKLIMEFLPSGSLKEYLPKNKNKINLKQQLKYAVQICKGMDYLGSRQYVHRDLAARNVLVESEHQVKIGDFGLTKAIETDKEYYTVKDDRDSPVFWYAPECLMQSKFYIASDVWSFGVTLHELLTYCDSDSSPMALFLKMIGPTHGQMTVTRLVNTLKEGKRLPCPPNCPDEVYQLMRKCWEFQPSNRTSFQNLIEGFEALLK

[6] = molecular target: eIF-2-alpha kinase GCN2 (Homo sapiens) (UniProt Q9P2K8); assay: Inhibition of human recombinant GCN2 at 15 nM in presence of ATP by radiometric assay relative to control
Chain of eIF-2-alpha kinase GCN2 (Homo sapiens) (Q9P2K8 whole entry): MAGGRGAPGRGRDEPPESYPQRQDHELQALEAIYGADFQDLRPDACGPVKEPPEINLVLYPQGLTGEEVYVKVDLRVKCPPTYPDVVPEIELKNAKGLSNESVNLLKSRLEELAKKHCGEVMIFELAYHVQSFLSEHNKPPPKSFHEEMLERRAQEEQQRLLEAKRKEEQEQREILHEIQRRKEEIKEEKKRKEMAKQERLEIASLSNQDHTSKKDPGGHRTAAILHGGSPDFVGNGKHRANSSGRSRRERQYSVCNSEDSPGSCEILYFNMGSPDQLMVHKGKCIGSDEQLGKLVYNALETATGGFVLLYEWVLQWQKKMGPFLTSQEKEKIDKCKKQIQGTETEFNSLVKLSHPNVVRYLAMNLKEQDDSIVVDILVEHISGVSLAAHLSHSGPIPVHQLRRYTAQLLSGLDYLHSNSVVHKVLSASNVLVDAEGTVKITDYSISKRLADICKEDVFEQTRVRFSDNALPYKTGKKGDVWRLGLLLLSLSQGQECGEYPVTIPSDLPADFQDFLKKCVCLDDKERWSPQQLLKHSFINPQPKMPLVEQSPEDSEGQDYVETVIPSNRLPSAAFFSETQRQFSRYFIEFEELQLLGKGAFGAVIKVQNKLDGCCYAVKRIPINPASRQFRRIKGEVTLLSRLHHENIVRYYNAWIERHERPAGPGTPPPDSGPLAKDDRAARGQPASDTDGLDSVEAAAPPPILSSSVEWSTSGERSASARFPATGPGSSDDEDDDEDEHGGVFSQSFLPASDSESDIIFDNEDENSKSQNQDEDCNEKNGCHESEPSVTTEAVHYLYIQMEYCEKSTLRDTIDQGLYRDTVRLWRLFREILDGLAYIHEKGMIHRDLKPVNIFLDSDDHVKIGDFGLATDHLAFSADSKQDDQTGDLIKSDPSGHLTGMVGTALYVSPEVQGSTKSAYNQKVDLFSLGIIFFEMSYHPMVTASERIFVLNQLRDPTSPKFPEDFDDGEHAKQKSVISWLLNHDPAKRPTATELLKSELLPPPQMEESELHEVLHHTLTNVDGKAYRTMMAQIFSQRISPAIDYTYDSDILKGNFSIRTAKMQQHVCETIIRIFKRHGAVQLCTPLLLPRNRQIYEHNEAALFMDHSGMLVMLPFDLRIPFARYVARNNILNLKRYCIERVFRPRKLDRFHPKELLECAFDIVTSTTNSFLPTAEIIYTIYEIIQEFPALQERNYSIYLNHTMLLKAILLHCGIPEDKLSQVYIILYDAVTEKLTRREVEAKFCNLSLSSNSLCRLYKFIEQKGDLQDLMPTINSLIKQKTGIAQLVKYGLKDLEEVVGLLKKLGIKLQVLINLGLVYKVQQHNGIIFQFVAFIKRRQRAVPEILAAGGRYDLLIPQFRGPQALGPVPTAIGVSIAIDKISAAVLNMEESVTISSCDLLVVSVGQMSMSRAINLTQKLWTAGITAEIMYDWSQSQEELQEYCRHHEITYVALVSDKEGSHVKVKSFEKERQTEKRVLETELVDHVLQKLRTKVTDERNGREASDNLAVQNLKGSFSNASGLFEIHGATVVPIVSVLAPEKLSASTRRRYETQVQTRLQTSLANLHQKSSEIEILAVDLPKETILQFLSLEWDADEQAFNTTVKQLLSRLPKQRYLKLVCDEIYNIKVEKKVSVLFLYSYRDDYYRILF

[7] = molecular target: 5'-AMP-activated protein kinase catalytic subunit alpha-2 (Homo sapiens) (UniProt P54646); assay: Inhibition of human recombinant AMPKa2 at 15 nM in presence of ATP by radiometric assay relative to control
How it was run: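 Panel of 327 recombinant human kinases, each assayed in vitro by radiometric activity assay in duplicate at a single inhibitor concentration per compound, chosen with reference to its ULK1 inhibition. Activity remaining was expressed as percent of vehicle control, and percent inhibition was calculated as 100 minus percent activity remaining.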

[8] = molecular target: Bone morphogenetic protein receptor type-1B (Homo sapiens) (UniProt O00238); assay: Inhibition of human recombinant BMPR1B at 15 nM related to control ULK1
Chain of Bone morphogenetic protein receptor type-1B (Homo sapiens) (O00238 whole entry): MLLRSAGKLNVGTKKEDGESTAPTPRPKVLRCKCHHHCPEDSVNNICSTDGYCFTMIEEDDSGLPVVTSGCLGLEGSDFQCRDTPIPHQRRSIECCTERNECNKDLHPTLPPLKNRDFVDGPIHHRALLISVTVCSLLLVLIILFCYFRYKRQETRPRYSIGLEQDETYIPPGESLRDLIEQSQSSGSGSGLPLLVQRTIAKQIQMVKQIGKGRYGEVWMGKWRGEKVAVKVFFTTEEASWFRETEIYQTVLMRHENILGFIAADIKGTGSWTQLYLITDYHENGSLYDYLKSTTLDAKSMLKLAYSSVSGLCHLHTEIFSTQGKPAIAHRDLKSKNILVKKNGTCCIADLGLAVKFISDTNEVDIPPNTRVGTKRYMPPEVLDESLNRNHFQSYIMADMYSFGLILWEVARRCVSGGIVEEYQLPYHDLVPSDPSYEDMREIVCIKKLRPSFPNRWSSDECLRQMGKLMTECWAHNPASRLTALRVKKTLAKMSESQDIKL

[9] = molecular target: High affinity nerve growth factor receptor (Homo sapiens) (UniProt P04629); assay: Inhibition of human recombinant TRKA at 40 nM in presence of ATP by radiometric assay relative to control
[10] = molecular target: T2, Mitogen-activated protein kinase kinase kinase 5 (Homo sapiens) (UniProt Q99683); assay: Inhibition of human recombinant MAP3K5 at 40 nM related to control ULK1
T2 sequence (whole entry): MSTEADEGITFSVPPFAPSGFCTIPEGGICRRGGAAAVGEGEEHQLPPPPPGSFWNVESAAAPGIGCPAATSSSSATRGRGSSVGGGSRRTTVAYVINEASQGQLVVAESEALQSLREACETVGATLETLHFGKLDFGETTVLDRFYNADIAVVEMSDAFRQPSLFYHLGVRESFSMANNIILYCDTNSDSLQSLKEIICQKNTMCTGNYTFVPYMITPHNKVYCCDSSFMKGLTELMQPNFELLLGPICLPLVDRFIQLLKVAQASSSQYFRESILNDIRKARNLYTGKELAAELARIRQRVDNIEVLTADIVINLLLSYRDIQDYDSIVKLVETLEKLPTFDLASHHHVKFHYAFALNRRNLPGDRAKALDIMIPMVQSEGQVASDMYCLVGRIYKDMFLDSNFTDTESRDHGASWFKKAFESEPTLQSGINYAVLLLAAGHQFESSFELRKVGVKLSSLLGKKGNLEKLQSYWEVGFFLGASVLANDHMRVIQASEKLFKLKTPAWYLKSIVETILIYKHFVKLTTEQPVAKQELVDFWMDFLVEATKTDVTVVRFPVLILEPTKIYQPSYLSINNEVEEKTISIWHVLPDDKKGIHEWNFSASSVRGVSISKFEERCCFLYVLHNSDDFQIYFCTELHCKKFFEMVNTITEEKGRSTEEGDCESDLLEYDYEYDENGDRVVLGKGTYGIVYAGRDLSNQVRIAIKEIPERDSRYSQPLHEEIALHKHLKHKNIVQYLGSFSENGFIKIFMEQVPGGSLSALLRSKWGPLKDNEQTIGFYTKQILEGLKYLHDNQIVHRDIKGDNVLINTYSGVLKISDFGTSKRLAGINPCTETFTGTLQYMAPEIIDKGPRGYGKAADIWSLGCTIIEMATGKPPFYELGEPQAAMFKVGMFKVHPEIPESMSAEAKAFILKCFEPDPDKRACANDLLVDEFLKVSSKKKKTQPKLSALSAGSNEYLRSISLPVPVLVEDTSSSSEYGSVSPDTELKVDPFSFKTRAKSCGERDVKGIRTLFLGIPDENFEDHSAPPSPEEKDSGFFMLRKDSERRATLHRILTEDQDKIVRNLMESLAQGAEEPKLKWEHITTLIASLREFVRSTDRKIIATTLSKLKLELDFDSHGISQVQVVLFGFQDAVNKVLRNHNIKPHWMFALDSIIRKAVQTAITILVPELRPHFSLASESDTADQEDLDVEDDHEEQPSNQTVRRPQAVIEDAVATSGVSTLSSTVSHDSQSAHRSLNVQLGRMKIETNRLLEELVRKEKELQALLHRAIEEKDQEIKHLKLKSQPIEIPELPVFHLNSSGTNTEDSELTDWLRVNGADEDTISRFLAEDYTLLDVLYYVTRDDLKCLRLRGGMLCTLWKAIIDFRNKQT

fold change (FC) [1]: 0.12
fold change (FC) [2]: 0
fold change (FC) [3]: 0.47
SMILES: CNC(=O)c1ccccc1Oc1nc(Nc2cc(OC)c(OC)c(OC)c2)ncc1Br

inhibition [4]: 6%
fold change (FC) [5]: 0
inhibition [6]: 8%
inhibition [7]: 83%
fold change (FC) [8]: 0.27
SMILES: CC(C)[C@H](NC(=O)c1cc(-c2cnn3cc(-c4ccc(OCCN5CCCCC5)cc4)cnc23)cs1)C(F)(F)F

inhibition [9]: 0%
fold change (FC) [10]: 0
SMILES: O=C(N[C@@H](C1CC1)C(F)(F)F)c1cc(-c2cnn3cc(-c4ccc(F)cc4)cnc23)cs1
